Converted amounts (≈) assume the structure as drawn. The source made the active and inactive calls. The calls are words filed in the database; no cut-off is given here.
Columns and labels:
Assay type in all cases: functional, organism-based
[1] = test system: Meloidogyne javanica; assay: Nematicidal Activity against Meloidogyne javanica (root-knot nematode) assessed as death/paralysis of nematodes at 1 hr after immersion in test solution
Method in brief: (§1)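 J2 of an Italian M. javanica population reared two months on tomato in a glasshouse at 25+2 °C. Pure compounds were made up as double-strength solutions (methanol ≤1% v/v final, tween in water) and mixed 1:1 with 15 J2 per well, covered, dark, 28 °C. Paralysis was scored by microscope, 5 replicates, run twice, Schneider-Orelli corrected, EC50 by regression.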

[2] = test system: Meloidogyne javanica; assay: Nematicidal Activity against Meloidogyne javanica (root-knot nematode) assessed as death/paralysis of nematodes at 1 day after immersion in test solution; details: 24 h; method in brief: as §1
[3] = test system: Meloidogyne javanica; assay: Nematicidal Activity against Meloidogyne javanica (root-knot nematode) assessed as death/paralysis of nematodes at 25 to 1000 mg/l at 1 hr after immersion in test solution
Method in brief: (§2)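 Second-stage juveniles (J2) came from an Italian M. javanica population reared two months on tomato in a glasshouse at 25±2 °C. Solutions at double strength were mixed 1:1 with 15 J2 per well, covered, in the dark at 28 °C. Methanol was ≤1% v/v final, and water and 0.3% tween controls were run. Paralysis was scored at 10×. Five replicates per treatment, experiment done twice. Control-corrected (Schneider-Orelli) EC50 was obtained by regression.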

[4] = test system: Meloidogyne javanica; assay: Nematicidal Activity against Meloidogyne javanica (root-knot nematode) assessed as death/paralysis of nematodes at 25 to 1000 mg/l at 1 day after immersion in test solution; method in brief: as §2

SMILES | EC50 [1] | EC50 [2] | Activity [3] | Activity [4]
CCCCC/C=C/C=C/C=O | 7.53 µg/mL (≈ 49.5 µM) | 11.7 µg/mL (≈ 76.9 µM) |  | 
CCCCC/C=C/C=O |  | > 25 µg/mL | inactive | 
CCCCCCCC/C=C/C=O | > 25 µg/mL | > 25 µg/mL |  | 
CCCCCC=O |  |  | inactive | inactive
CCCCCCC=O |  |  | inactive | inactive
O=Cc1ccc(CO)o1 [AES-103] | > 25 µg/mL | > 25 µg/mL |  | 
CCOP(=O)(SC(C)CC)N1CCSC1=O (stereo not given) [FOSTHIAZATE] | > 25 µg/mL | 15.9 µg/mL (≈ 56.1 µM) |  | 
O=Cc1ccco1 [FURFURAL] | > 25 µg/mL | 21.8 µg/mL (≈ 227 µM) |  | 
CCCCCCCCC=O [NONANAL] | > 50 µg/mL |  |  | inactive
CCCCCCC/C=C/C=O [TRANS-2-DECENAL] | 11.8 µg/mL (≈ 76.2 µM) | 20.4 µg/mL (≈ 132 µM) |  | 

Reference: ChEMBL document CHEMBL3046908, “Nematicidal activity of (E,E)-2,4-decadienal and (E)-2-decenal from Ailanthus altissima against Meloidogyne javanica” (J Agric Food Chem, 2012)
